Experimental data from ChEMBL document CHEMBL3120161, “Antimycobacterial activity of nitrogen heterocycles derivatives: bipyridine derivatives. Part III” (Eur J Med Chem, 2014).
Converted amounts (≈) assume the structure as drawn. The source made the active and inactive calls. No cut-off for these calls is given here.

Tests used:
[1] = system: Mycobacterium tuberculosis; test: Antimycobacterial activity against Mycobacterium tuberculosis H37Rv ATCC 27294 at 0.31 ug/ml after 7 days by microplate Alamar blue assay relative to control; assay type: functional; settings: H37Rv ATCC 27294, 168 h
Procedure, shortened: (§1)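 Cycle 1 HTS MABA: M. tuberculosis H37Rv ATCC 27294 in 7H12 broth, 384-well, final 1% DMSO. Ten twofold dilutions, typically 100 to 0.195 µg/mL. Amikacin controls at 0.17 and 3.20 µM; the high level serves as background for percent inhibition. 7 days at 37 °C, ~95% humidity. Fluorescence read at 535 nm excitation / 590 nm emission.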

[2] = system: Mycobacterium tuberculosis; test: Antimycobacterial activity against Mycobacterium tuberculosis H37Rv ATCC 27294 at 1.25 to 5 ug/ml after 7 days by microplate Alamar blue assay relative to control; assay type: functional; procedure, shortened: as §1
[3] = system: Mycobacterium tuberculosis; test: Antimycobacterial activity against Mycobacterium tuberculosis H37Rv ATCC 27294 after 7 days by microplate Alamar blue assay; assay type: functional, organism-based; settings: H37Rv ATCC 27294, 168 h; procedure, shortened: as §1
[4] = system: Mycobacterium tuberculosis; test: Antimycobacterial activity against Mycobacterium tuberculosis H37Rv ATCC 27294 at 0.63 ug/ml after 7 days by microplate Alamar blue assay relative to control; assay type: functional; settings: H37Rv ATCC 27294, 168 h; procedure, shortened: as §1
[5] = system: Mycobacterium tuberculosis; test: Antimycobacterial activity against Mycobacterium tuberculosis H37Rv ATCC 27294 after 7 days by broth microdilution assay; assay type: functional; settings: H37Rv ATCC 27294, 168 h; procedure, shortened: as §1
[6] = system: Mycobacterium tuberculosis; test: Antimycobacterial activity against Mycobacterium tuberculosis H37Rv ATCC 27294 at 12.5 to 50 ug/ml after 7 days by microplate Alamar blue assay relative to control; assay type: functional; procedure, shortened: as §1
[7] = system: Mycobacterium tuberculosis; test: Antimycobacterial activity against Mycobacterium tuberculosis H37Rv ATCC 27294 at 3.13 ug/ml after 7 days by microplate Alamar blue assay relative to control; assay type: functional; settings: H37Rv ATCC 27294, 168 h; procedure, shortened: as §1
[8] = system: Mycobacterium tuberculosis; test: Antimycobacterial activity against Mycobacterium tuberculosis H37Rv ATCC 27294 at 1.56 ug/ml after 7 days by microplate Alamar blue assay relative to control; assay type: functional; settings: H37Rv ATCC 27294, 168 h; procedure, shortened: as §1
[9] = system: Mycobacterium tuberculosis; test: Antimycobacterial activity against Mycobacterium tuberculosis H37Rv ATCC 27294 at 6.25 ug/ml after 7 days by microplate Alamar blue assay relative to control; assay type: functional; settings: H37Rv ATCC 27294, 168 h; procedure, shortened: as §1
[10] = system: Mycobacterium tuberculosis; test: Antimycobacterial activity against Mycobacterium tuberculosis H37Rv ATCC 27294 at 100 ug/ml after 7 days by microplate Alamar blue assay relative to control; assay type: functional; settings: H37Rv ATCC 27294, 168 h; procedure, shortened: as §1
[11] = system: Mycobacterium tuberculosis; test: Antimycobacterial activity against Mycobacterium tuberculosis H37Rv ATCC 27294 at 50 ug/ml after 7 days by microplate Alamar blue assay relative to control; assay type: functional; settings: H37Rv ATCC 27294, 168 h; procedure, shortened: as §1
[12] = system: Mycobacterium tuberculosis; test: Antimycobacterial activity against Mycobacterium tuberculosis H37Rv ATCC 27294 at 12.5 ug/ml after 7 days by microplate Alamar blue assay relative to control; assay type: functional; settings: H37Rv ATCC 27294, 168 h; procedure, shortened: as §1
[13] = system: Mycobacterium tuberculosis; test: Antimycobacterial activity against Mycobacterium tuberculosis H37Rv SRI 1345 infected in mouse J774A1 cells assessed as reduction in bacterial growth at 1 ug/ml after 7 days relative to control; assay type: functional, J774.A1
Procedure, shortened: (§2)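 Murine J774 macrophages grown in RPMI 1640 with L-glutamine and FBS at 37 °C, 5% CO2. Plated at 2.0 × 10^5 in 10% FBS, switched to 1% FBS next day. Infected 24 h later at MOI 5 for 4 h, washed, then drug added. At 0 and 7 days, cells lysed with SDS, DNase-treated and plated on 7H10 agar for CFU. Duplicates; read-out is log reduction from day 0 to day 7.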

[14] = Cytotoxicity against mouse J774A1 cells assessed as cell viability at 0.1 ug/ml after 7 days by MTT assay relative to control; assay type: cell-based, J774.A1; settings: read-out: Activity
Procedure, shortened: (§3)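 Uninfected murine J774 macrophages grown in RPMI 1640 with L-glutamine and FBS at 37 °C, 5% CO2. Cells seeded at 2.0 × 10^5 per well in 10% FBS, then switched to 1% FBS overnight. Run in parallel with the 7-day infection assay. […] Read out by MTT as percent viability.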

[15] = system: Mycobacterium tuberculosis; test: Antimycobacterial activity against Mycobacterium tuberculosis H37Rv SRI 1345 after 7 days by broth microdilution assay; assay type: functional; settings: H37Rv SRI 1345, 168 h
[16] = system: Mycobacterium tuberculosis; test: Antimycobacterial activity against Mycobacterium tuberculosis H37Rv ATCC 27294 at 0.02 ug/ml after 7 days by microplate Alamar blue assay relative to control; assay type: functional; settings: H37Rv ATCC 27294, 168 h; procedure, shortened: as §1
[17] = system: Mycobacterium tuberculosis; test: Antimycobacterial activity against Mycobacterium tuberculosis H37Rv SRI 1345 at MIC after 7 days by broth microdilution assay relative to control; assay type: functional
[18] = Cytotoxicity against mouse J774A1 cells assessed as cell viability at 0.01 ug/ml after 7 days by MTT assay relative to control; assay type: cell-based, J774.A1; settings: read-out: Activity; procedure, shortened: as §3
[19] = system: Mycobacterium tuberculosis; test: Antimycobacterial activity against Mycobacterium tuberculosis H37Rv SRI 1345 infected in mouse J774A1 cells assessed as reduction in bacterial growth at 0.1 ug/ml after 7 days relative to control; assay type: functional, J774.A1; procedure, shortened: as §2
[20] = Cytotoxicity against mouse J774A1 cells assessed as cell viability at 1 ug/ml after 7 days by MTT assay relative to control; assay type: cell-based, J774.A1; settings: read-out: Activity; procedure, shortened: as §3
[21] = system: Mycobacterium tuberculosis; test: […] activity against Mycobacterium tuberculosis H37Rv SRI 1345 after 16 to 21 days; assay type: functional
Procedure, shortened: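 MBC, done after MIC testing in H37Rv SRI 1345: diluted aliquots from wells without macroscopic growth are plated on Middlebrook 7H10 agar and incubated 16–21 days at 37 °C. CFUs are counted. MBC is the lowest concentration giving 99.9% kill; rejection value is ≥40 colonies.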

[22] = system: Mycobacterium tuberculosis; test: Antimycobacterial activity against Mycobacterium tuberculosis H37Rv SRI 1345 infected in mouse J774A1 cells assessed as reduction in bacterial growth at 0.01 ug/ml after 7 days relative to control; assay type: functional, J774.A1; procedure, shortened: as §2
[23] = system: Mycobacterium tuberculosis; test: Antimycobacterial activity against Mycobacterium tuberculosis H37Rv SRI 1345 incubated for 7 days under anaerobic condition measured after 7 days of recovery under gaseous condition by low oxygen recovery assay; assay type: functional
[24] = system: Mycobacterium tuberculosis; test: Antimycobacterial activity against Mycobacterium tuberculosis H37Rv ATCC 27294 at 12.5 to 100 ug/ml after 7 days by microplate Alamar blue assay relative to control; assay type: functional; procedure, shortened: as §1
[25] = system: Mycobacterium tuberculosis; test: Antimycobacterial activity against Mycobacterium tuberculosis H37Rv SRI 1345 infected in mouse J774A1 cells assessed as reduction in bacterial growth at 7.5 ug/ml after 7 days relative to control; assay type: functional, J774.A1
Procedure, shortened: (§4)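 Murine J774 macrophages in RPMI 1640 with L-glutamine and FBS, seeded at 2.0 × 10^5 per well in 10% FBS, then switched to 1% FBS. Infected 4 h with H37Rv at MOI 5; unphagocytosed bacteria washed off. Compound added at three concentrations (0.75, 7.5, 75 µg/mL) for 7 days. At 0 and 7 days cells lysed with SDS, DNase-treated and plated on 7H10 for CFU; log reduction reported.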

[26] = system: Mycobacterium tuberculosis; test: Antimycobacterial activity against Mycobacterium tuberculosis H37Rv SRI 1345 infected in mouse J774A1 cells assessed as reduction in bacterial growth at 75 ug/ml after 7 days relative to control; assay type: functional, J774.A1; procedure, shortened: as §4
[27] = Cytotoxicity against mouse J774A1 cells assessed as cell viability at 0.75 ug/ml after 7 days by MTT assay relative to control; assay type: cell-based, J774.A1; settings: read-out: Activity; procedure, shortened: as §3
[28] = system: Mycobacterium tuberculosis; test: Antimycobacterial activity against Mycobacterium tuberculosis H37Rv SRI 1345 infected in mouse J774A1 cells assessed as reduction in bacterial growth at 0.75 ug/ml after 7 days relative to control; assay type: functional, J774.A1; procedure, shortened: as §4
[29] = Cytotoxicity against mouse J774A1 cells assessed as cell viability at 7.5 ug/ml after 7 days by MTT assay relative to control; assay type: cell-based, J774.A1; settings: read-out: Activity; procedure, shortened: as §3
[30] = Cytotoxicity against mouse J774A1 cells assessed as cell viability at 75 ug/ml after 7 days by MTT assay relative to control; assay type: cell-based, J774.A1; settings: read-out: Activity; procedure, shortened: as §3
[31] = system: Mycobacterium tuberculosis; test: Antimycobacterial activity against Mycobacterium tuberculosis H37Rv ATCC 27294 at 0.79 ug/ml after 7 days by microplate Alamar blue assay relative to control; assay type: functional; settings: H37Rv ATCC 27294, 168 h; procedure, shortened: as §1
[32] = system: Mycobacterium tuberculosis; test: Antimycobacterial activity against Mycobacterium tuberculosis H37Rv ATCC 27294 at 25 ug/ml after 7 days by microplate Alamar blue assay relative to control; assay type: functional; settings: H37Rv ATCC 27294, 168 h; procedure, shortened: as §1

| Structure (SMILES) | IC50 [3] | IC90 [3] | MIC90 [5] | inhibition at 3.13 µg/mL [7] | inhibition at 1.56 µg/mL [8] | inhibition at 6.25 µg/mL [9] | inhibition at 100 µg/mL [10] | inhibition at 50 µg/mL [11] | inhibition at 12.5 µg/mL [12] | MIC [15] | inhibition (INH) [17] | INH [23] | inhibition at 0.79 µg/mL [31] | also measured |
| --- | --- | --- | --- | --- | --- | --- | --- | --- | --- | --- | --- | --- | --- | --- |
| NNC(=O)c1ccncc1 [ISONIAZID] | 0.18 µg/mL (≈ 1.31 µM) | 0.29 µg/mL (≈ 2.11 µM) | 0.31 µM (≈ 0.0425 µg/mL) | – | – | – | – | – | – | – | – | – | – | inhibition at 0.31 µg/mL [1]: 92.9%; inhibition (INH) [2]: 94%; inhibition at 0.63 µg/mL [4]: 93.9% |
| CC[C@@H](CO)NCCN[C@@H](CC)CO [ETHAMBUTOL] | < 1.56 µg/mL | 32.8 µg/mL (≈ 160 µM) | 12.5 µM (≈ 2.55 µg/mL) | 84.3% | 69.1% | 86.6% | 90% | – | – | – | – | – | – | inhibition (INH) [6]: 89% |
| CCOC(=O)c1cc(C(=O)c2ccccc2)n2ccc(-c3ccn4c(C(=O)c5ccc(OC)cc5)cc(C(=O)OC)c4c3)cc12 | > 100 µg/mL | > 100 µg/mL | > 100 µM | – | -2% | – | -4.5% | 5.3% | 0.8% | – | – | – | – | – |
| CO[C@H]1/C=C/O[C@@]2(C)Oc3c(C)c(O)c4c(O)c(c(/C=N/N5CCN(C)CC5)c(O)c4c3C2=O)NC(=O)/C(C)=C\C=C\[C@H](C)[C@H](O)[C@@H](C)[C@@H](O)[C@@H](C)[C@H](OC(C)=O)[C@@H]1C [RIFAMPIN] | 0.02 µg/mL (≈ 0.0243 µM) | 0.02 µg/mL (≈ 0.0243 µM) | 0.04 µM (≈ 0.0329 µg/mL) | – | – | – | – | – | – | 0.049 µg/mL (≈ 0.0595 µM) | 63% | 0.13 µg/mL | – | fold change (FC) [13]: 1.49; viability at 168 h, 0.1 ug/ml [14]: 93%; inhibition at 0.02 µg/mL [16]: 61.2%; viability at 168 h, 0.01 ug/ml [18]: 94%; fold change (FC) [19]: 0.81; viability at 168 h, 1 ug/ml [20]: 85%; MBC ([21]; read-out: MBC99.9): 1.56 µg/mL (≈ 1.9 µM); fold change (FC) [22]: 0.98 |
| CCOC(=O)c1cc(C(=O)c2ccccc2)n2ccc(-c3cc[n+](CC(=O)c4ccc(OC)cc4)cc3)cc12.[Br-] | 3.88 µg/mL | 13.1 µg/mL | 12.5 µM | 38.6% | – | 65.1% | – | – | – | 2.34 µg/mL | 51% | 1.17 µg/mL | 9.9% | MIC90 [1]: 12.5 µM; inhibition (INH) [24]: 98.5%; fold change (FC) [25]: 2.65; fold change (FC) [26]: 3.11; viability at 168 h, 0.75 ug/ml [27]: 86%; fold change (FC) [28]: 1.19; viability at 168 h, 7.5 ug/ml [29]: 71%; viability at 168 h, 75 ug/ml [30]: < 10%; Activity [21]: inactive |
| CCOC(=O)c1cc(C#N)n2ccc(-c3ccncc3)cc12 | 33.4 µg/mL (≈ 114 µM) | 59.5 µg/mL (≈ 204 µM) | > 100 µM | – | – | – | 97.2% | 84.9% | 15.3% | – | – | – | 8.6% | inhibition at 25 µg/mL [32]: 21.5% |
